# In the library only some 2.6% were active in any assay of this set; here they are far more common.
# ARFGAP1 inhibitor: rat ARFGAP1 inhibition. Q62848. Arfgap1-stimulated ARF1 GTP hydrolysis, GDP FP detection. inhibition, % at 16.5 µM. 360,000 compounds, 0.26% hits. AID 651572;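 active means inhibition above a per-plate limit, mean inhibition of low control wells plus 3 SD, cut at about 25% in these data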;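 further: 0% = DMSO wells with enzyme and 100% = wells lacking Arfgap1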
#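 Assay system: purified rat His6-Arfgap1 residues 1-136 (GAP domain); Reagent: human Δ17 ARF1 bound to GTP; Dosing: 16.5 µM single point, 1.26% DMSO; Times: GTP hydrolysis reaction 2 h at 25 °C; Signal: FP, GDP Alexa 633 tracer displaced from anti-GDP antibody, 620/688 nm; Measure: % inhibition from polarization.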
# SMARCA2 activ: SMARCA2 function activation, primary screen; MG213 cells, MMTV-luciferase reporter, dexamethasone, overnight; activation, % at 9.1 µM; 370,000 compounds, 1% hits; AID 652017; in the data active means activation above about 7.8%;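 further: 0% = vehicle wells and 100% = reference activator wells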
# esBAF inh: SWI/SNF esBAF complex inhibition; mouse ES cells, Bmi1-luciferase knock-in reporter, 24 h; 100% = twice the neutral-well signal; 350,000 compounds, 2% hits; reporter increase, % at 12.5 µM; in the data active means activation above about 40%; inconclusive means no clear call, values can overlap the other calls;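 further: 0% = median of the plate's neutral control wells and 100% = double that signal; a rise in the Bmi1 reporter signal indicates esBAF inhibition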
# ASAP1 inh: ASAP1 ArfGAP inhibition. Q9ULH1. AID 624377. inhibition, % at 16.5 µM. 360,000 compounds, 0.19% hits. ASAP1-stimulated ARF1 GTP hydrolysis, GDP FP detection; in the data active means inhibition above about 25%;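 further: 0% = vehicle with enzyme and substrate and 100% = no enzyme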
# Target sequence (Q9ULH1 325-724 limits assumed): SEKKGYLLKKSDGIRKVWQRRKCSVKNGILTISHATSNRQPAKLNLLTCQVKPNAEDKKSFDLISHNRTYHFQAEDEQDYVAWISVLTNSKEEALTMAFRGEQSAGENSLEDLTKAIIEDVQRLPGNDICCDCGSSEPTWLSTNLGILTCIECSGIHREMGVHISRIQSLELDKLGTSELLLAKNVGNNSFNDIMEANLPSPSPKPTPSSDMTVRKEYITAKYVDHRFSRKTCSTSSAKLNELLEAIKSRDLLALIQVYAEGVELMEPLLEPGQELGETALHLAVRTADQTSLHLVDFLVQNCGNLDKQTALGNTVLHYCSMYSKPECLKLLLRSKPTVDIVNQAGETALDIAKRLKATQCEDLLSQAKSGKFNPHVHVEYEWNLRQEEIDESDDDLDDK
# SMARCA2 conf: SMARCA2 activation, confirmation screen; shares compounds with SMARCA2 activ; MG213 cells, MMTV-luciferase with dexamethasone, luminescence, overnight; MG213 cells expressing E1A, Rb sequestered; DMSO wells 0%, reference activator 100%; activation, % at 9.1 µM; 3,500 compounds, 30% hits;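 active means activation above its plate's cutoff, the mean activation of tested wells plus 3 SD, cut at about 7.9% in these data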
# GAL4-VP16 Luc: GAL4-VP16 reporter activation counter-screen | shares compounds with SMARCA2 activ | HEK293 GAL4-VP16 pG5luc reporter, luciferase luminescence; scaled: DMSO wells 0%, SAHA wells 100% | activation, % at 9.1 µM | 3,500 compounds, 41% hits;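 active means activation above the solvent-only control well mean plus 3 SD, averaged across control plates, cut at about 5.2% in these data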
# Active calls of the source: *; u = inconclusive; x = not tested or not shown.
SMILES,ARFGAP1 inhibitor,SMARCA2 activ,esBAF inh,ASAP1 inh,SMARCA2 conf,GAL4-VP16 Luc
CCOc1ccc(CCNC(=O)COC(=O)c2cccc(N(C)C)c2)cc1OCC,-3.7,8.1*,53.5*,-9.6,2.8,8.7*
O=c1c2sc(-c3ccccc3)cc2nc2n1CCC2,1.4,9.9*,x,8.2,2.4,3.7
Cc1nc2nc(-c3ccc(Cl)cc3)cn2nc1C,7.5,5.7,x,-13.0,x,x
COc1ccc(CCNC(=O)CCn2c(=O)c3cccn3c3cccnc32)cc1OC,11.9,12.4*,1.8,4.5,7.9*,0.9
CN1CCSc2ccc(C(=O)NCc3ccccc3F)cc21,-0.4,2.4,29.9,5.4,x,x
Cc1ccc(S(=O)(=O)N[C@H]2C=C[C@@H](CC(=O)NCc3ccc(Cl)c(Cl)c3)O[C@@H]2CO)cc1,x,x,2.4,x,x,x
O=C(C[C@@H]1C[C@@H]2c3cc(NC(=O)Nc4ccc(C(F)(F)F)cc4)ccc3O[C@@H]2[C@@H](CO)O1)NCc1cc(F)ccc1F,x,x,5.3,x,x,x
N=C1C(c2nc(-c3ccc(Br)cc3)cs2)=C(O)CN1NC(=O)c1ccc([N+](=O)[O-])cc1,-5.1,-1.9,x,20.5,x,x
Cc1cccc(-c2nnc(SCC3CNC(=O)O3)n2-c2ccc(Cl)cc2)c1 (stereo not drawn),-1.6,-0.4,x,10.2,x,x
COc1ccc(-c2ccc(C(=O)Nc3ccc(OC)nc3)c3occc23)c(C)c1,-6.9,-6.7,12.8,7.9,x,x
N#Cc1ccccc1OCC(=O)Nc1ccc(S(=O)(=O)N2CCOCC2)cc1,-1.6,9.6*,-0.8,12.1,2.0,0.6
O=C(COc1ccccc1CNCc1ccccc1)Nc1ccccc1,-7.5,9.9*,3.5,0.9,3.2,0.6
COc1ccc(C(=O)C=Cc2ccc3c(c2)OCO3)cc1OC,4.0,10.2*,x,2.4,11.6*,-0.4
CCCC#Cc1ccc2c(c1)COc1c3ccccc3nn1-2,9.2,5.2,1.2,7.6,x,x
C=CCNC(=O)c1c(Br)cnn1-c1ccc(C)cc1,-0.8,9.2*,x,3.3,10.6*,10.7*
O=C(C[C@H]1CC[C@H]2[C@@H](COC[C@H](O)CN2Cc2cccc(C(F)(F)F)c2)O1)NCc1ccc(Cl)cc1,x,x,-5.3,x,x,x
O=C(CCCc1ccncc1)c1ccccc1,9.9,8.2*,x,12.0,3.4,6.9*
CCOCCCNc1ccc(-c2ccccc2)nn1,-11.2,11.8*,12.6,2.5,10.4*,6.1*
COC(=O)c1ccc(-c2nc(-c3cccs3)no2)cc1,8.8,10.8*,-74.4,1.5,-4.0,8.1*
N/C(=N\OC(=O)c1ccccc1[N+](=O)[O-])c1cccnc1,3.3,3.4,x,1.9,x,x
CCN(CC)CCC(=O)Nc1cccc2c1C(=O)c1ccccc1C2=O,10.8,33.3*,-3.2,-5.6,94.5*,4.0
CCN1C(=O)/C(=C2/C(=O)N3c4c(cc(OC(C)=O)cc42)C(C)=CC3(C)C)SC1=S,-1.2,10.1*,x,-2.6,0.6,0.1
CCCNC(=O)Nc1ccc2c(c1)C(=O)N(C)[C@H]1CC[C@H](CC(=O)Nc3ccccc3F)O[C@@H]1CO2,x,x,1.0,x,x,x
COc1ccc(NC(=S)Nc2ccccc2)cn1,-6.3,-3.7,x,-11.0,x,x
N/C(=N\OC(=O)c1ccc(Br)o1)c1cccnc1,3.0,3.9,x,-2.6,x,x
CN(C)C(=O)N1CCN(c2nc(-c3ccccc3)cs2)CC1,-1.8,11.2*,36.9,7.6,4.4,5.9*
C[C@H]1CN([C@@H](C)CO)S(=O)(=O)c2ccc(-c3ccccc3)cc2O[C@@H]1CN(C)C,x,x,-1.8,x,x,x
COC(=O)c1ccccc1NC(=O)N1CCc2ccc(NC(=O)c3ccccn3)cc2C1,-3.8,8.1*,u,-0.4,5.7,7.5*
CC(C)(C)NC(=O)NCCc1ccccc1,10.9,9.9*,x,18.2,10.2*,8.2*
O=C(CN1C(=O)CSC1=O)Nc1ccccc1N1CCOCC1,2.4,9.8*,-1.5,0.5,-1.6,-0.2
